# In the library only some 1.8% were active in any assay of this set; here they are far more common.
# CHRM5 antagonist: blocks acetylcholine activation of human M5 receptor | inhibition, % at 3 µM | P08912 | CHO-hM5 cells, Fluo-8 calcium fluorescence, ACh EC80 | 360,000 compounds, 0.59% hits;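 active means inhibition above a per-plate cutoff, the mean of that plate's test compounds plus 3 SD, cut at about 27% in these data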;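 further: 0% = acetylcholine EC80 with DMSO and 100% = DMSO without agonist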
# M4 ag: agonists of human muscarinic M4 receptor (CHRM4). P08173. CHO-K1 hM4/Gqi5, Fluo-8 calcium fluorescence; vehicle 0%, full acetylcholine response 100%. activation, % at 3 µM. 360,000 compounds, 0.14% hits. AID 624127;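 active means activation above the run mean over all test wells plus 3 SD, cut at about 32% in these data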;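 further: peak over basal fluorescence ratio per well then scaled between controls; 0% = DMSO wells and 100% = acetylcholine at EC100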
# Target sequence (P08173 whole entry, looked up): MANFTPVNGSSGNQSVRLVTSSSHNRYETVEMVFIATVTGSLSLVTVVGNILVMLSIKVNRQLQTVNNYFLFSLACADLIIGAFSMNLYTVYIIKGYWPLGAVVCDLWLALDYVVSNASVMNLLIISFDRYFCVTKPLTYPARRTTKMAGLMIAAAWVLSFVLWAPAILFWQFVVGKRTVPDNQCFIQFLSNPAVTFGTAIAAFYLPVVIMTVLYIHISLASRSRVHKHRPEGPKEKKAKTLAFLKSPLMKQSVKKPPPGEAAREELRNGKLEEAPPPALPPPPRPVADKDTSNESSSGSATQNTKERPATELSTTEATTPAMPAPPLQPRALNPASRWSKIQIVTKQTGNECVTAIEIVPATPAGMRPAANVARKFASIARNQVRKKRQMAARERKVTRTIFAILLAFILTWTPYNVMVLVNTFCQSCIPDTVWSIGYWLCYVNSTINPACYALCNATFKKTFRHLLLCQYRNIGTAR
# M5 ag: CHRM5 agonism in calcium assay | P08912 | activation, % at 3 µM | 360,000 compounds, 0.19% hits | AID 624037 | CHO-K1 hM5 cells, Fluo-8 calcium fluorescence; 0% DMSO wells, 100% maximal acetylcholine response;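 active means activation above the run's mean over test compounds plus 3 SD, cut at about 23% in these data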;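 further: signal is peak over basal fluorescence ratio across the kinetic read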
# CHRM4 antagonist: blocks acetylcholine activation of human M4 receptor; P08173; inhibition, % at 3 µM; 360,000 compounds, 0.73% hits; CHO-hM4 cells, ACh EC80, Fluo-8 calcium fluorescence; AID 624125;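 active means inhibition above its plate's cutoff, the mean inhibition of sample wells plus 3 SD, cut at about 27% in these data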;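 further: 0% = acetylcholine EC80 with DMSO and 100% = DMSO without agonist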
# M5 PAM: CHRM5 positive allosteric modulation; P08912; CHO-K1 hM5, Fluo-8 calcium, ACh EC20 PAM; 0% = ACh EC20, 100% = ACh EC100; activation, % at 3 µM; 360,000 compounds, 0.3% hits;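 active means activation above the run cutoff, the mean activation of all test compounds plus 3 SD, cut at about 18% in these data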
#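 Assay system – human M5 receptor in CHO-K1 cells · Read-out – % activation, ACh-normalized · Technique – Fluo-8 calcium fluorescence · Dosing – single-point, 3 µM nominal · Incubation – Fluo-8 loading 80 min at 37 °C plus 30 min room temperature · Repeats – singlicate, one well per test compound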
# CHRM4 PAM: potentiates acetylcholine response at human M4 receptor. AID 624126. activation, % at 3 µM. CHO-K1 hM4/Gqi5, Fluo-8 calcium fluorescence, ACh EC20; 0% = ACh EC20, 100% = maximal ACh. 360,000 compounds, 0.4% hits. P08173;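 active means activation above its plate's cutoff, the mean activation of sample wells plus 3 SD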
# * marks the source's active call; other numbers are inactive results.
SMILES,CHRM5 antagonist,M4 ag,M5 ag,CHRM4 antagonist,M5 PAM,CHRM4 PAM
Fc1cccc(Cc2noc(CN3CCCN(C4Cc5ccccc5C4)CC3)n2)c1,2.4,1.8,-11.8,54.1*,-20.1,-21.7
O=C(CC1NCCNC1=O)Nc1ccccc1 (configuration not stated),3.2,2.0,-0.7,-6.8,2.4,8.4
Cc1ccc(CNc2nc(NCc3ccccc3)nc3ccsc23)c(C)c1,28.1*,22.2,9.4,28.2*,-17.7,-13.1
COc1cccc(NC(=O)CN2C(=O)C(c3ccc(C)cc3)=NC23CCCCCC3)c1,7.5,-0.6,0.1,5.1,-5.6,0.0
C/C(CC1CC(COCC(C)C)OC1=O)=N\Nc1nc(-c2ccccc2)cs1 (configuration not stated),0.7,0.6,0.0,29.9*,-1.6,-1.3
Nc1nc2ccccc2cc1C(=O)NCc1ccc(-c2ccccc2)cc1,31.5*,16.7,9.7,18.8,-17.1,-3.9
Cc1ccc(S(=O)(=O)N2CCC(C(=O)NCCCN3CCCC3=O)CC2)cc1C,-11.0,-0.2,-3.8,-9.5,1.9,22.5*
O=C(C[n+]1cc(-c2ccc(Cl)c(Cl)c2)n2c1CCC2)N1c2ccccc2Sc2ccccc21,99.5*,0.3,-8.5,98.4*,-18.6,-17.2
CS(=O)(=O)N(CC(=O)Nc1ccccc1C(=O)NCCc1ccccc1)c1ccc2c(c1)OCCO2,-3.1,0.7,3.7,41.3*,-8.5,-14.1
Cc1c([C@@H]2C[C@H]3CN(Cc4cccc(Cl)c4)C(=O)[C@]34CCCN24)cnn1C,3.3,3.0,-1.0,-0.8,-3.6,-5.8
Cc1c(N2C(=O)CSC2c2ccco2)c(=O)n(-c2ccccc2)n1C (configuration not stated),9.6,1.0,-3.8,-11.1,2.5,8.0
CC(C)C/C=C1\CCc2c([nH]c3ccccc23)C1=O,8.0,1.5,1.2,-12.9,10.4,20.5*
CCC(CO)NCC#Cc1ccccc1 (configuration not stated),6.7,1.9,-6.3,40.2*,1.5,-15.8
COc1ccc(NC(=O)CSc2nc(O)cc(=O)n2-c2ccccc2)cc1,-14.6,0.8,0.3,-8.9,15.9,12.4
O=c1[nH]c(C2CCCN(S(=O)(=O)c3ccccc3Cl)C2)nc2c1nnn2Cc1ccc2c(c1)OCCO2 (configuration not stated),-6.1,2.6,-6.0,-8.6,-2.5,-7.7
CC1(C)Cc2c(sc(NC(=O)c3ccc(C(=O)c4ccccc4)cc3)c2C(N)=O)C(C)(C)N1,31.9*,15.7,-6.0,10.5,-8.5,-0.2
COc1cccc(C(C(=O)NCc2ccco2)N(Cc2ccco2)C(=O)Cn2nnc3ccccc32)c1 (configuration not stated),12.5,9.2,-1.2,29.7*,-19.4,-6.6
COc1ccc(C(=O)/C=C/c2ccc(N(C)C)cc2)c(OC)c1,51.6*,114.5*,146.0*,36.4*,-30.2,-17.3
COc1ccc(C2=CC(=O)CC(c3ccc(OC)cc3)C2)cc1 (configuration not stated),29.1*,1.7,-7.3,-1.0,-14.3,-1.1
O=C(O)c1cccc(Cn2cc(Br)cn2)c1,-4.7,1.2,-2.1,-6.7,8.7,12.3
C[C@@H]1CCCCO[C@@H](CN(C)C(=O)Cc2ccccc2)[C@@H](C)CN([C@H](C)CO)C(=O)c2cc(NC(=O)C3CCCCC3)ccc2O1,-6.9,0.4,1.6,-21.4,3.9,7.7
Cc1cccc(C)c1NC(=O)CNCC(=O)Nc1c(C)cccc1C,6.4,0.3,-3.1,1.1,0.0,-2.7
CC(=O)Nc1nc2cc3c(cc2s1)OCO3,-1.3,1.6,38.4*,-8.4,-17.9,6.8
Cc1ccc(CNC(=O)C2CCC(=O)N(CCc3ccccn3)C2)s1 (configuration not stated),5.4,1.6,-1.1,1.2,-3.5,2.7
COC(=O)/C=C/COc1ccccc1[N+](=O)[O-],-1.2,0.4,-2.4,-4.6,7.0,17.8*
SMILES,CHRM5 antagonist,M4 ag,M5 ag,CHRM4 antagonist,M5 PAM,CHRM4 PAM
COc1ccc(OC)c(S(=O)(=O)NCCCc2ccccc2)c1,16.6,0.5,-7.3,0.2,-2.0,-5.4
CCC1CCCCN1C(=O)C(=O)c1cn(CC(=O)N(CC)CC)c2ccccc12 (configuration not stated),8.6,-0.4,-4.2,1.4,-1.6,-6.2
C[N+](C)(C)c1ccc(/C=N/Nc2nc(Cl)c(C#N)c(Cl)c2Cl)cc1,-4.2,2.7,31.9*,0.6,-5.2,-0.9
CN(C)CC(=O)N1c2ccccc2Sc2ccc(Cl)cc21,94.6*,1.1,-10.4,67.6*,-19.1,-19.5
CCOC(=O)c1oc2ccc(CNC3CCCCC3)c(Cl)c2c1C,-6.4,8.3,-3.7,54.7*,-8.3,-16.8
Cc1c(N)ccc(-n2nc3ccccc3n2)c1C,1.6,0.6,-2.5,1.5,-7.4,-6.4
CN(C(=O)CCN1C(=O)/C(=C/c2ccccc2)SC1=S)C1CCS(=O)(=O)C1 (configuration not stated),20.5,3.3,2.0,-5.2,30.5*,0.2
CN(C)c1ccc(NC(=O)CN2CCC(NC(=O)C3CCCCC3)CC2)cc1,-4.0,1.1,-0.8,-0.5,6.1,4.9
CCCSc1nc(NCc2ccco2)c2c3c(sc2n1)COC(C)(C)C3,-2.9,-1.3,3.7,5.0,4.1,43.2*
CN(C)c1ccc(CNC(=O)CN(C)S(=O)(=O)c2ccc3c(c2)c(=O)n(C)c(=O)n3C)cc1,-12.6,0.7,-4.0,-0.2,9.7,16.7*
CCCCn1c(N)c(N(CCOC)C(=O)c2ccc3c(c2)C(=O)N(c2cc(C)ccc2C)C3=O)c(=O)[nH]c1=O,-18.9,1.7,-0.4,-7.9,5.4,0.7
O=C(NCC(c1ccco1)N1CCCC1)c1cccc(NS(=O)(=O)c2ccccc2)c1 (configuration not stated),7.3,1.2,-7.9,74.4*,-7.2,-18.0
COc1ccc(F)cc1S(=O)(=O)NCC1CCCO1 (configuration not stated),-10.6,1.9,0.9,1.5,5.6,0.8
COc1ccc(NC(=O)CN2C(=O)NC3(CCCCC3C)C2=O)cc1OC (configuration not stated),4.3,0.4,3.1,1.5,6.5,6.5
c1ccc(-c2cnn3c(-c4ccccc4)c(-c4ccccc4)nc3n2)cc1,18.0,10.3,14.6,6.6,4.8,5.7
Nc1nonc1-n1nnc(C(=O)N/N=C/c2cccs2)c1-c1ccc2c(c1)OCO2,-21.1,68.7*,56.7*,-11.3,-1.6,-4.3
CS(=O)(=O)N(CC(=O)Nc1ccccc1C(=O)NCc1ccccc1)c1ccc2c(c1)OCCO2,-6.1,6.9,9.9,10.2,-9.4,-17.5
COc1ccc(OC)c(-n2c(SCC(=O)NCc3ccco3)nnc2-c2c[nH]c3ccccc23)c1,-3.9,0.4,-0.9,40.5*,-4.8,-12.0

# Screening data deposited in PubChem BioAssay by The Scripps Research Institute Molecular Screening Center.
